The record followed here is ChEMBL document CHEMBL1123113, “"Reverse" and "symmetrical" analogues of actinomycin D: metabolic activation and in vitro and in vivo tumor growth inhibitory activities” (J Med Chem, 1985).

Data set [1] can be described thus: Minimum tolerated dose is the lethal dose for 10% normal mice for deaths during 21 days. In kind it is ADME, organism-based. The note with it: mouse, in vivo. In outline:
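Tumor-free male BDF1 mice (18–22 g) received a broad dose range ip in 5% dimethyl sulfoxide-saline on days 1, 5 and 9. Deaths were recorded over 21 days. The LD10 (dose killing 10% of animals) was calculated from a plot of log-dose vs. percent mortality.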

In data set [2] the test system is P388. As to the kind of experiment: Inhibition of DNA synthesis was measured as the concentration required to cause 50% reduction (in 1h) in methyl [3H]thymidine incorporation into acid precipitable material using P388 cells. In kind it is functional, cell-based. The settings on record: Mus musculus. In short, it runs like this:
(§1)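 P388 cells were exposed for 1 h. IC50 (µM) was taken as 50% reduction of methyl-[3H]thymidine (DNA) or 2-[14C]uridine (RNA) incorporation into acid-precipitable material. The ratio is IC50 DNA divided by IC50 RNA.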

Data set [3] has as its system P388. Description: Inhibition of RNA synthesis was measured as the concentration required to cause 50% reduction (in 1h) in 2-[14C]uridine incorporation into acid precipitable material using P388 cells. The class given is functional, cell-based. The note with it: Mus musculus, P388, 1 h.
Data set [4] can be described thus: Therapeutic index (MTD/MED) value of the compound. The settings on record: read-out: TI.
The nature of data set [5]: IC50 DNA/IC50 RNA ratio of the compound. The class given is functional. In short, it runs like this:
as §1

The species named for data set [6] is Rattus norvegicus. As to the kind of experiment: (§2) Compound tested for NADPH oxidation in rat hepatic mycrosomal incubation. In kind it is functional. In short, it runs like this: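 Phenobarbital-induced male Sprague-Dawley rat liver microsomes were placed in both cuvettes, without epinephrine. NADPH 0.4 mM was added to the sample side only, and absorbance was read at 340 nm. Percent stimulation = (drug rate − basal)/basal × 100. Values are the average ± standard errors of triplicates.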

The species entered for data set [7] is Rattus norvegicus. Description: (§3) Compound tested for adrenochrome formation in rat hepatic mycrosomal incubation. The class given is functional. In outline: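 Adrenochrome assay for superoxide: epinephrine in 0.01 N HCl plus 300 µg of phenobarbital-induced rat liver microsomes at 37 °C. NADPH 0.4 mM was added to the sample side 1 min later, and the rate was read at 480 nm (ε 4.02 mM−1 cm−1). Drugs were at ≤100 µM, made in 150 mM KCl–50 mM Tris, pH 7.4. Percent stimulation is over basal rate, in triplicate.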

The species named for data set [8] is Rattus norvegicus. The data set is described as §2. The class given is functional. In outline: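 Phenobarbital-induced rat liver microsomes (300 µg), 37 °C, no epinephrine; NADPH 0.4 mM added to sample cuvette only. A340 followed; % oxidation = (1 − A340/A'340)×100 vs cuvette not activated by microsomes; % stimulation = (drug rate − basal rate)/basal rate ×100. Drugs in 150 mM KCl-50 mM Tris pH 7.4; triplicate analyses, mean ± standard error.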
This is another data set of the same source.

The species entered for data set [9] is Rattus norvegicus. The description is as §3. The class given is functional. In outline:
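Superoxide read as adrenochrome from epinephrine (in 0.01 N HCl) with phenobarbital-induced rat liver microsomes (300 µg) at 37 °C; NADPH 0.4 mM added to sample cuvette after 1 min. Rate at 480 nm (ε 4.02 mM-1 cm-1); drug ≤100 µM in 150 mM KCl-50 mM Tris pH 7.4; % stimulation over basal rate; triplicate, mean ± standard error.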
The source holds these as a separate data set.

The next data set relates to CCRF-CEM. As to the kind of experiment: Inhibitory dose required for the inhibition of human lymphoblastic leukemia cells(CCRF-CEM). The class given is functional. The note with it: read-out: ID50 (the source's name).
Data set [10] relates to Mus musculus. Description: Antitumor activity against P388 leukemia cells in terms of percentage increase in life span in mice at an optimal dose of 1200 ug/kg administered ip. In kind it is functional.
Data set [11] relates to Mus musculus. As to the kind of experiment: Antitumor activity against B16 melanoma in terms of percentage increase in life span in mice at an optimal dose of 1200 ug/kg administered ip. The class given is functional.
Data set [12] is filed under the species Mus musculus. Description: Dose providing an increase in the life span of 45% over control in P388 tumor bearing mice. The class given is functional. The settings on record: read-out: MED. In outline: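 MED is the ip dose in mg/kg, given on days 1, 5 and 9 starting 1 day after implantation, that gives a 45% increase in life span over control in P388-bearing mice. It was derived from plotted log-dose response data.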

The test system of data set [13] is Mus musculus. As to the kind of experiment: Antitumor activity against P388 leukemia cells in terms of median survival time of mice at an optimal dose of 1200 ug/kg administered ip. In kind it is functional.
Data set [14] has as its system Mus musculus. As to the kind of experiment: Antitumor activity against B16 melanoma in terms of median survival time of mice at an optimal dose of 1200 ug/kg administered ip. The class given is functional.
In data set [15] the test system is Mus musculus. As to the kind of experiment: In vivo antitumor activity was determined against P388 leukemia mice as number of mice survived after administration of 1200 ug/Kg dose of compound; Value represented as no of survivors/ treated = 0/8. The class given is functional.
Data set [16] deals with Mus musculus. As to the kind of experiment: In vivo antitumor activity was determined against B16 melanoma mice as number of mice survived after administration of 1200 ug/Kg dose of compound; Value represented as no of survivors/ treated = 1/9. In kind it is functional.

Take `Cc1c2oc3c(C)c(O)c(N)c(C(=O)N[C@@H]4C(=O)N[C@H](C(C)C)C(=O)N5CCC[C@H]5C(=O)N(C)CC(=O)N(C)[C@@H](C(C)C)C(=O)O[C@@H]4C)c3nc-2c(C(=O)N[C@@H]2C(=O)N[C@H](C(C)C)C(=O)N3CCC[C@H]3C(=O)N(C)CC(=O)N(C)[C@@H](C(C)C)C(=O)O[C@@H]2C)c(N)c1=O`: in [1], the MTD at 504 h amounted to 2.4 mg/kg. Also, the IC50 with P388 [2] was found to be 1110 nM; in the data set with P388 [3], 1150 nM. Moreover, in data set [4], the selectivity ratio was 96.
Consider `Cc1c2oc3c(C)c(O)c(N)c(C(=O)N[C@H]4C(=O)N[C@@H](C(C)C)C(=O)N5CCC[C@H]5C(=O)N(C)CC(=O)N(C)[C@H](C(C)C)C(=O)O[C@H]4C)c3nc-2c(C(=O)N[C@@H]2C(=O)N[C@H](C(C)C)C(=O)N3CCC[C@@H]3C(=O)N(C)CC(=O)N(C)[C@@H](C(C)C)C(=O)O[C@@H]2C)c(N)c1=O`, for which the Ratio in [5] turned out to be 0.97.
Turning to `Cc1c2oc3c(C)ccc(C(=O)N[C@@H]4C(=O)N[C@H](C(C)C)C(=O)N5CCC[C@@H]5C(=O)NCC(=O)N[C@@H](C(C)C)C(=O)O[C@@H]4C)c3nc-2c(C(=O)N[C@H]2C(=O)N[C@@H](C(C)C)C(=O)N3CCC[C@H]3C(=O)NCC(=O)N[C@H](C(C)C)C(=O)O[C@H]2C)c(N)c1=O`, the Ratio in [5] was determined as 22.4.
In data set [1], `Cc1c2oc3c(C)c4oc(-c5ccccc5)nc4c(C(=O)N[C@@H]4C(=O)N[C@H](C(C)C)C(=O)N5CCC[C@H]5C(=O)N(C)CC(=O)N(C)[C@@H](C(C)C)C(=O)O[C@@H]4C)c3nc-2c(C(=O)N[C@@H]2C(=O)N[C@H](C(C)C)C(=O)N3CCC[C@H]3C(=O)N(C)CC(=O)N(C)[C@@H](C(C)C)C(=O)O[C@@H]2C)c(N)c1=O` came in with a maximal tolerated dose (MTD) at 504 h of 1.8 mg/kg. Also, the IC50 amounted to 800 nM in the data set with P388 [2] and 70 nM in the data set on P388 [3]. The selectivity ratio in [4] was 60.
Compound `Cc1c2oc3c(C)c4oc(-c5ccccc5)nc4c(C(=O)N[C@@H]4C(=O)N[C@H](C(C)C)C(=O)N5CCC[C@H]5C(=O)N(C)CC(=O)N(C)[C@@H](C(C)C)C(=O)O[C@@H]4C)c3nc-2c(C(=O)N[C@@H]2C(=O)N[C@H](C(C)C)C(=O)N3CCC[C@H]3C(=O)N(C)CC(=O)N(C)[C@@H](C(C)C)C(=O)O[C@@H]2C)cc1=O` yielded a maximum tolerated dose (MTD) at 504 h in [1] of 2 mg/kg. Further, the IC50 with P388 [2] is 5700 nM; in the data set on P388 [3] it was 3200 nM. The selectivity ratio in data set [4] was determined as 10.
Consider `CCN(CC)C(=O)c1c2nc3c(C(=O)N(CC)CC)c4nc(C)oc4c(C)c3oc-2c(C)c(=O)c1N`, for which the NADPH oxidation in the data set listed under Rattus norvegicus [6] is reported as 8.9 nM min-1 (mg of protein)-1. Also, the adrenochrome formation in the data set listed under Rattus norvegicus [7] is 2.13 nM min-1 (mg of protein)-1.
For `CCN(CC)C(=O)c1c2nc3c(C(=O)N(CC)CC)c(N)c(O)c(C)c3oc-2c(C)c(=O)c1N`, the NADPH oxidation in the data set filed under Rattus norvegicus [8] is reported as 8.9 nM min-1 (mg of protein)-1. Moreover, the adrenochrome formation in the data set filed under Rattus norvegicus [9] is on record as 2.13 nM min-1 (mg of protein)-1.
The compound `Cc1c2oc3c(C)c(O)c(N)c(C(=O)N[C@@H]4C(=O)N[C@H](C(C)C)C(=O)N5CCC[C@H]5C(=O)N(C)CC(=O)N(C)[C@@H](C(C)C)C(=O)O[C@@H]4C)c3nc-2c(C(=O)N[C@@H]2C(=O)N[C@H](C(C)C)C(=O)N3CCC[C@H]3C(=O)N(C)CC(=O)N(C)[C@@H](C(C)C)C(=O)O[C@@H]2C)cc1=O` [listing 1 of 2 here] yielded an MTD at 504 h in data set [1] of 3.5 mg/kg. Besides, the IC50 with P388 [2] and in the data set on P388 [3] was 5100 nM in each case. Further, in data set [4], the selectivity ratio is 13.
Take `Cc1c2oc3c(C)c(O)c(N)c(C(=O)N[C@H]4C(=O)N[C@@H](C(C)C)C(=O)N5CCC[C@H]5C(=O)N(C)CC(=O)N(C)[C@H](C(C)C)C(=O)O[C@H]4C)c3nc-2c(C(=O)N[C@@H]2C(=O)N[C@H](C(C)C)C(=O)N3CCC[C@@H]3C(=O)N(C)CC(=O)N(C)[C@@H](C(C)C)C(=O)O[C@@H]2C)cc1=O`: the Ratio in data set [5] was 1.
`CCN(CC)C(=O)c1cc(=O)c(C)c2oc3c(C)c4oc(-c5ccccc5)nc4c(C(=O)N(CC)CC)c3nc1-2`: in the data set filed under Rattus norvegicus [6], the NADPH oxidation is on record as 8.9 nM min-1 (mg of protein)-1. Moreover, the adrenochrome formation in the data set filed under Rattus norvegicus [7] is recorded as 2.13 nM min-1 (mg of protein)-1.
Take `Cc1c2oc3c(C)c(O)c(N)c(C(=O)N[C@@H]4C(=O)N[C@H](C(C)C)C(=O)N5CCC[C@H]5C(=O)N(C)CC(=O)N(C)[C@@H](C(C)C)C(=O)O[C@@H]4C)c3nc-2c(C(=O)N[C@@H]2C(=O)N[C@H](C(C)C)C(=O)N3CCC[C@H]3C(=O)N(C)CC(=O)N(C)[C@@H](C(C)C)C(=O)O[C@@H]2C)cc1=O` [listing 2 of 2 here]: the IC50 in the data set on CCRF-CEM amounted to 1000 nM. For the same compound, the ILS at 1.2 mg/kg turned out to be 136% in the data set with Mus musculus [10] and 52% in the data set on Mus musculus [11]. Also, in the data set listed under Mus musculus [12], the minimal effective dose amounted to 0.275 mg/kg. The MST in the data set with Mus musculus [13] stood at 26 days; in the data set with Mus musculus [14], 44 days. In addition, the values for the Survivors with Mus musculus [15] and in the data set with Mus musculus [16] were 0 and 1, respectively. Besides, the NADPH oxidation in the data set filed under Rattus norvegicus [6] is on record as 29.9 nM min-1 (mg of protein)-1. For the same compound, in the data set filed under Rattus norvegicus [7], the adrenochrome formation was 7.29 nM min-1 (mg of protein)-1.
For the compound `Cc1c2oc3c(C)c4oc(-c5ccccc5)nc4c(C(=O)N[C@H]4C(=O)N[C@@H](C(C)C)C(=O)N5CCC[C@H]5C(=O)NCC(=O)N(C)[C@H](C(C)C)C(=O)O[C@H]4C)c3nc-2c(C(=O)N[C@@H]2C(=O)N[C@H](C(C)C)C(=O)N3CCC[C@@H]3C(=O)NCC(=O)N[C@@H](C(C)C)C(=O)O[C@@H]2C)cc1=O`, the Ratio in data set [5] is 1.78.
Consider `Cc1nc2c(C(=O)N[C@H]3C(=O)N[C@@H](C(C)C)C(=O)N4CCC[C@H]4C(=O)N(C)CC(=O)N(C)[C@H](C(C)C)C(=O)O[C@H]3C)c3nc4c(C(=O)N[C@@H]5C(=O)N[C@H](C(C)C)C(=O)N6CCC[C@@H]6C(=O)N(C)CC(=O)N(C)[C@@H](C(C)C)C(=O)O[C@@H]5C)c(N)c(=O)c(C)c-4oc3c(C)c2o1`, for which the Ratio in data set [5] came to 11.2.
On the same count and under the same terms, the result for `Cc1c2oc3c(C)c4oc(-c5ccccc5)nc4c(C(=O)N[C@H]4C(=O)N[C@@H](C(C)C)C(=O)N5CCC[C@H]5C(=O)N(C)CC(=O)N(C)[C@H](C(C)C)C(=O)O[C@H]4C)c3nc-2c(C(=O)N[C@@H]2C(=O)N[C@H](C(C)C)C(=O)N3CCC[C@@H]3C(=O)N(C)CC(=O)N(C)[C@@H](C(C)C)C(=O)O[C@@H]2C)c(N)c1=O` reads 11.4.

By MTD is commonly meant the largest dose that counted as tolerated. High values mean better tolerability, low ones poorer tolerability. A word on the ILS: it is how much longer treated animals lived than controls. A high value points to a large benefit in survival.
